How the values were obtained:
[1] = melting temperature; fluorescence melt of hairpins on a sequencing array, two-state fit, raised by 9.35 °C to match UV melts; settings: sodium 0.088 M
Outline: (§1)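 Cy3 signals were normalised both to pre-quench Cy3 and to control constructs. They came from library hairpins carrying annealed Cy3 and quencher oligos on a sequenced MiSeq flow cell, imaged in 50 mM Na-HEPES pH 8.0, 25 mM NaCl, in 2.5 °C steps up to 60 °C. Bootstrapped two-state fits gave melting temperature and folding enthalpy, and four replicates were combined by inverse variance. Fitted temperatures were then raised by 9.35 °C to match UV melts.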

[2] = folding enthalpy; higher = less favourable; fluorescence melt of hairpins on a sequencing array, two-state fit; settings: sodium 0.088 M
Outline: as §1

Sequence	Tm [1]	folding enthalpy [2]
GCAAACGGAAACATTTGC (((((.(....).)))))	36.7 °C	-28.2 kcal/mol
GCAAACGGAAACGCTTGC ((((.((....)).))))	47.6 °C	-35.1 kcal/mol
GCAAAGCGAAAGCCATGC (((..((....))..)))	32.2 °C	-12.3 kcal/mol
GCAAAGCGAAAGCCTAGC ((.(.((....)).).))	30.2 °C	-7.83 kcal/mol
GCAAAGCGAAAGCCTCGC ((.(.((....)).).))	27.9 °C	-7.59 kcal/mol
GCAAAGCGAAAGCGCTGC (((..((....))..)))	57.4 °C	-16.9 kcal/mol
GCAAAGCGAAAGCTACGC ((..(((....)))..))	40.8 °C	-11 kcal/mol
GCAAAGCGAAAGCTAGGC ((..(((....)))..))	48.3 °C	-15.1 kcal/mol
GCAAAGCGAAAGCTTCGC ((.((((....)))).))	55.8 °C	-23.8 kcal/mol
GCAAAGCGAAAGCTTGC (((.(((....))))))	64.5 °C	-23.8 kcal/mol
GCAAAGTCGAAAGACTGC (((..(((....))))))	47.8 °C	-19.5 kcal/mol
GCAAATGGAAACATTTAC (.(((((....))))).)	28.1 °C	-13.5 kcal/mol
GCAACAGGAAACTATTGC ((((.((....)).))))	31.8 °C	-19.2 kcal/mol
GCAACAGGAAACTGTCGC ((.((((....)))).))	44.2 °C	-32.1 kcal/mol
GCAACCGAAAGGTCTGC ((((((....))).)))	47.6 °C	-22.7 kcal/mol
GCAACCGCGAAAGCGTGC (((..(((....))))))	44.7 °C	-14.3 kcal/mol
GCAACCGGAAACAGTTGC (((((.(....).)))))	45.7 °C	-31.7 kcal/mol
GCAACGCGAAAGCGCAGC ((..(((....)))..))	48.1 °C	-11.7 kcal/mol
GCAACGCGAAAGCTGTGC (((..((....))..)))	48.9 °C	-15.2 kcal/mol
GCAACGCGAAAGCTTAGC ((.(.((....)).).))	28.5 °C	-7.66 kcal/mol
GCAACGCGAAAGCTTGGC ((.(.((....)).).))	38.5 °C	-11.5 kcal/mol
GCAACGTCGAAAGACTGC (((..(((....))))))	39.1 °C	-20.1 kcal/mol
GCAACTCGAAAGAGCTGC (((.(((....))).)))	52.3 °C	-46.6 kcal/mol

Sequence	Tm [1]	folding enthalpy [2]
GCAACTGGAAACGGTTGC (((((.(....).)))))	54.2 °C	-45.2 kcal/mol
GCAAGACGAAAGTCGTGC (((.(((....))).)))	61.1 °C	-32.2 kcal/mol
GCAAGAGGAAACTTTTGC ((((.((....)).))))	39 °C	-26 kcal/mol
GCAAGCGAAAGCTATTGC ((((((....)))..)))	42.8 °C	-17.5 kcal/mol
GCAAGCGAAAGCTCATGC ((((((....)))..)))	35.2 °C	-12.5 kcal/mol
GCAAGCGAAAGCTGATGC ((((((....)))..)))	45.7 °C	-16.3 kcal/mol
GCAAGCGAAAGCTGCTGC ((((((....)))..)))	67.2 °C	-19.5 kcal/mol
GCAAGCGAAAGCTTATGC ((((((....)))..)))	39.8 °C	-14.7 kcal/mol
GCAAGCGAAAGCTTCTGC ((((((....)))..)))	42.1 °C	-11.5 kcal/mol
GCAAGCGAAAGCTTGTGC ((((((....)))..)))	66.7 °C	-16.9 kcal/mol
GCAAGGCGAAAGCAGTGC (((..((....))..)))	50.9 °C	-16.8 kcal/mol
GCAAGGCGAAAGCCCTGC (((.(((....))).)))	50.7 °C	-31.3 kcal/mol
GCAAGGCGAAAGCCTCGC ((.((((....)))).))	59.3 °C	-18.4 kcal/mol
GCAAGGCGAAAGCCTGGC ((.((((....)))).))	68.9 °C	-23.1 kcal/mol
GCAAGGCGAAAGCTCTGC (((..((....))..)))	43.7 °C	-21.5 kcal/mol
GCAAGGCGAAAGCTGTGC (((..((....))..)))	52.8 °C	-18.1 kcal/mol
GCAAGGCGAAAGCTTGGC ((.(.((....)).).))	44 °C	-17.9 kcal/mol
GCAAGGGGAAACCCTCAC (..((((....))))..)	25.2 °C	-9.15 kcal/mol
GCAAGGGGAAACCTTTGC ((((.((....)).))))	47.6 °C	-30.8 kcal/mol
GCAAGGGGAAACTCTTGC (((((.(....).)))))	50.1 °C	-45.3 kcal/mol
GCAAGTCGAAAGACATGC (((.(((....))).)))	52.7 °C	-29.1 kcal/mol
GCAAGTGGAAACACTCGC ((.((((....)))).))	44.3 °C	-25.4 kcal/mol
GCAAGTGGAAACACTTAC (.(((((....))))).)	34.6 °C	-18.7 kcal/mol

Sequence	Tm [1]	folding enthalpy [2]
GCAATACGAAAGTAATGC (((.(((....))).)))	47.4 °C	-37.4 kcal/mol
GCAATACGAAAGTACTGC (((.(((....))).)))	43.9 °C	-31.3 kcal/mol
GCAATAGGAAACTATCGC ((.((((....)))).))	33.9 °C	-18.6 kcal/mol
GCAATAGGAAACTATTGC (((((((....)))))))	56 °C	-45.8 kcal/mol
GCAATAGGAAACTGTTGC ((((.((....)).))))	47.4 °C	-33 kcal/mol
GCAATATCGAAAGATTGC (((..(((....))))))	39.5 °C	-25.5 kcal/mol
GCAATCCCGAAAGGGTGC (((..(((....))))))	46.6 °C	-19.1 kcal/mol
GCAATCGAAAGATATTGC ((((((....)))..)))	35.5 °C	-18.7 kcal/mol
GCAATCGAAAGATGATGC ((((((....)))..)))	32.5 °C	-18.6 kcal/mol
GCAATCGAAAGATGTGC ((((((....))).)))	39.5 °C	-25.5 kcal/mol
GCAATCGAAAGATGTTGC ((((((....)))..)))	34.6 °C	-15.9 kcal/mol
GCAATCGAAAGATTATGC ((((((....)))..)))	32.8 °C	-17.5 kcal/mol
GCAATGACGAAAGTCTGC (((..(((....))))))	42 °C	-19.4 kcal/mol
GCAATGCGAAAGCAAAGC ((..(((....)))..))	38 °C	-14.6 kcal/mol
GCAATGCGAAAGCATCGC ((.((((....)))).))	58.1 °C	-21.4 kcal/mol
GCAATGCGAAAGCATGGC ((.((((....)))).))	65.2 °C	-34 kcal/mol
GCAATGCGAAAGCGGTGC (((..((....))..)))	56.6 °C	-21.7 kcal/mol
GCAATGCGAAAGCGTCGC ((.(.((....)).).))	45.4 °C	-19.3 kcal/mol
GCAATGCGAAAGCTGTGC (((..((....))..)))	48.4 °C	-20.6 kcal/mol
GCAATGGGAAACCATCGC ((.((((....)))).))	42.1 °C	-28.8 kcal/mol
GCAATTGGAAACAATTAC (.(((((....))))).)	30.6 °C	-15.1 kcal/mol
GCAATTGGAAACAATTGC (((((((....)))))))	58.9 °C	-43.9 kcal/mol
GCACAAACGAAAGTTTGC (((..(((....))))))	39.7 °C	-11.2 kcal/mol

Sequence	Tm [1]	folding enthalpy [2]
GCACAAGGAAACTTGTGC (((((((....)))))))	67.4 °C	-33.7 kcal/mol
GCACACGAAAGTGATGC ((((((....))).)))	54.5 °C	-33.1 kcal/mol
GCACACGAAAGTGCATGC ((((((....)))..)))	42.1 °C	-14.4 kcal/mol
GCACACGAAAGTGCTTGC ((((((....)))..)))	53.6 °C	-20.8 kcal/mol
GCACACGAAAGTGGGTGC ((((((....)))..)))	53.5 °C	-24.1 kcal/mol
GCACACGAAAGTGTATGC ((((((....)))..)))	45.8 °C	-15.1 kcal/mol
GCACACGAAAGTGTTTGC ((((((....)))..)))	39.6 °C	-13.7 kcal/mol
GCACAGCGAAAGCAGAGC ((.(.((....)).).))	47.3 °C	-13.7 kcal/mol
GCACAGCGAAAGCGGCGC ((.(.((....)).).))	63.7 °C	-28.6 kcal/mol
GCACAGCGAAAGCTCGGC ((..(((....)))..))	38.4 °C	-15.2 kcal/mol
GCACAGCGAAAGCTGAGC ((.((((....)))).))	63.4 °C	-17.2 kcal/mol
GCACAGGGAAACCTGTGC (((((((....)))))))	69.3 °C	-38 kcal/mol
GCACATCCGAAAGGATGC (((..(((....))))))	37.4 °C	-8.29 kcal/mol
GCACATGGAAACATGTAC (.(((((....))))).)	37.4 °C	-17 kcal/mol
GCACATGGAAACATGTGC (((((((....)))))))	67.4 °C	-43.4 kcal/mol
GCACCAGAAATGGTGC ((((((....))))))	67.8 °C	-35.6 kcal/mol
GCACCAGCGAAAGCTTGC (((..(((....))))))	38.1 °C	-11.8 kcal/mol
GCACCAGGAAACTGGTAC (.(((((....))))).)	39.6 °C	-16.7 kcal/mol
GCACCCACGAAAGTGTGC (((..(((....))))))	45.4 °C	-19 kcal/mol
GCACCCCGAAAGGGTTGC (((.(((....))).)))	55.1 °C	-34.8 kcal/mol
GCACCCGAAAGGGACTGC ((((((....)))..)))	40.8 °C	-16 kcal/mol

Source: the array DNA melting data of Ke et al. (doi:10.1101/2024.01.08.574731)
